Reference: ChEMBL document CHEMBL4270537, “Design and biological evaluation of novel triaryl pyrazoline derivatives with dioxane moiety for selective BRAFV600E inhibition” (Eur J Med Chem, 2018)

What was measured:
A-375 [1] = assay: Induction of apoptosis in human A375 cells assessed as late apoptotic cells at 20 uM after 24 hrs by Annexin V-FITC/PI staining based flow cytometry (reference value: 4.26%); type: functional
A-375 [2] = assay: Induction of apoptosis in human A375 cells assessed as viable cells at 2 uM after 48 hrs by Annexin V-FITC/PI staining based flow cytometry (reference value: 89.4%); type: functional; settings: A-375, 48 h, read-out: Activity
A-375 [3] = assay: Induction of apoptosis in human A375 cells assessed as viable cells at 2 uM after 72 hrs by Annexin V-FITC/PI staining based flow cytometry (reference value: 89.4%); type: functional; settings: A-375, 72 h, read-out: Activity
A-375 [4] = assay: Cell cycle arrest in human A375 cells assessed as accumulation at G1 phase at 20 uM after 24 hrs by propidium iodide staining based flow cytometry (reference value: 73.6%); type: functional
A-375 [5] = assay: Induction of apoptosis in human A375 cells after 24 to 72 hrs by Annexin V-FITC/PI staining based flow cytometry; type: functional, cell-based
Outline: (§1)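 Apoptosis time course. A375 cells in 24-well plates (about 10⁵/well) at 2 µM for 0, 24, 48 and 72 h. Harvested by trypsin, washed in PBS, stained 15 min at room temperature in the dark with Annexin V-FITC/PI, analysed by flow cytometry.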

A-375 [6] = assay: Induction of apoptosis in human A375 cells assessed as early apoptotic cells at 2 uM after 24 hrs by Annexin V-FITC/PI staining based flow cytometry (reference value: 5.42%); type: functional; outline: as §1
A-375 [7] = assay: Induction of apoptosis in human A375 cells assessed as early apoptotic cells at 5 uM after 24 hrs by Annexin V-FITC/PI staining based flow cytometry (reference value: 5.45%); type: functional
[8] = molecular target: Dual specificity mitogen-activated protein kinase kinase; MEK1/2 (Homo sapiens, UniProt P36507+Q02750); assay: Inhibition of MEK1/2 (unknown origin); type: protein assay
A-375 [9] = assay: Induction of apoptosis in human A375 cells assessed as early apoptotic cells at 2.5 uM after 24 hrs by Annexin V-FITC/PI staining based flow cytometry (reference value: 5.45%); type: functional
A-375 [10] = assay: Induction of apoptosis in human A375 cells assessed as late apoptotic cells at 2 uM after 72 hrs by Annexin V-FITC/PI staining based flow cytometry (reference value: 3.61%); type: functional; outline: as §1
A-375 [11] = assay: Antiproliferative activity against human A375 cells after 48 hrs by MTT assay; type: functional; settings: A-375, 48 h
Outline: (§2)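 MTT reduction assay. Cell lines grown to log phase in DMEM with 10% FBS (A375 in DMEM with sodium pyruvate added), seeded at 10⁴ cells/well in 96-well plates. Three replicate wells per concentration, each assay run three times, GI50 averaged.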

A-375 [12] = assay: Cell cycle arrest in human A375 cells assessed as accumulation at G1 phase at 5 uM after 24 hrs by propidium iodide staining based flow cytometry (reference value: 73.6%); type: functional
[13] = Cytotoxicity against human LO2 cells assessed as decrease in cell viability after 48 hrs by MTT assay; type: cell-based, L02; outline: as §2
[14] = Effect on total ERK1/2 protein level in human WM1361 cells after 30 mins by Western blot analysis; type: ADME, cell-based; settings: 0.5 h
Outline: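 Western blot. Cells rinsed in cold PBS, lysed 30 min on ice in RIPA with protease inhibitors (1:100), cleared at 12,000 g, 4 °C. Protein measured by BCA, resolved by SDS-PAGE, transferred to PVDF, blocked in skim milk. Primary antibodies 1:500 overnight at 4 °C; secondary 1:5000 for 1 h at room temperature.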

A-375 [15] = assay: Induction of apoptosis in human A375 cells assessed as early apoptotic cells at 10 uM after 24 hrs by Annexin V-FITC/PI staining based flow cytometry (reference value: 5.45%); type: functional
A-375 [16] = assay: Cell cycle arrest in human A375 cells assessed as accumulation at G2/M phase at 2 uM after 24 hrs by propidium iodide staining based flow cytometry (reference value: 5.1%); type: functional
A-375 [17] = assay: Induction of apoptosis in human A375 cells assessed as early apoptotic cells at 2 uM after 48 hrs by Annexin V-FITC/PI staining based flow cytometry (reference value: 5.42%); type: functional; outline: as §1
WM 266-4 = assay: Antiproliferative activity against human WM266.4 cells after 48 hrs by MTT assay; type: functional; settings: WM 266-4, 48 h; outline: as §2
A-375 [18] = assay: Induction of apoptosis in human A375 cells assessed as late apoptotic cells at 2 uM after 24 hrs by Annexin V-FITC/PI staining based flow cytometry (reference value: 3.61%); type: functional; outline: as §1
A-375 [19] = assay: Cell cycle arrest in human A375 cells assessed as accumulation at S phase at 2 uM after 48 hrs by propidium iodide staining based flow cytometry (reference value: 21.3%); type: functional
A-375 [20] = assay: Cell cycle arrest in human A375 cells assessed as accumulation at G2/M phase at 20 uM after 24 hrs by propidium iodide staining based flow cytometry (reference value: 5.1%); type: functional
A-375 [21] = assay: Induction of apoptosis in human A375 cells assessed as late apoptotic cells at 2.5 uM after 24 hrs by Annexin V-FITC/PI staining based flow cytometry (reference value: 4.26%); type: functional
[22] = molecular target: RAF proto-oncogene serine/threonine-protein kinase (Homo sapiens, UniProt P04049, Y340D/Y341D); assay: Inhibition of recombinant human GST-tagged c-RAF (306 to 648 residues) Y340D/Y341D mutant expressed in baculovirus expression system using recombinant human full length N-terminal His-tagged MEK1 as substrate preincubated for 1 hr followed by substrate addition measured after 25 mins
[23] = Cytotoxicity against HEK293T cells assessed as decrease in cell viability after 48 hrs by MTT assay; type: cell-based, HEK-293T; settings: human; outline: as §2
[24] = tested on: Serine/threonine-protein kinase B-raf (Homo sapiens), P15056 [V600E]; assay: Inhibition of BRAF V600E mutant in human A375 cells assessed as decrease in ERK1/2 phosphorylation after 30 mins by Western blot analysis; type: cell-based
Outline: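 A375 cells treated with compound at 0, 0.05, 0.1 and 0.5 µM, then PBS-rinsed and lysed in RIPA with protease inhibitors on ice for 30 min. Lysate was cleared at 12,000 g, 4 °C, and protein assayed by BCA. Samples run on SDS-PAGE and transferred to PVDF. Membranes were milk-blocked, probed with primary antibody (1:500) overnight at 4 °C, then secondary antibody (1:5000) for 1 h at room temperature.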

A-375 [25] = assay: Cell cycle arrest in human A375 cells assessed as accumulation at S phase at 2 uM after 72 hrs by propidium iodide staining based flow cytometry (reference value: 21.3%); type: functional
A-375 [26] = assay: Cell cycle arrest in human A375 cells assessed as accumulation at G1 phase at 2 uM after 48 hrs by propidium iodide staining based flow cytometry (reference value: 73.6%); type: functional
[27] = Antiproliferative activity against human WM1361 cells after 48 hrs by MTT assay; type: functional; settings: WM1361, 48 h; outline: as §2
A-375 [28] = assay: Cell cycle arrest in human A375 cells assessed as accumulation at G2/M phase at 2.5 uM after 24 hrs by propidium iodide staining based flow cytometry (reference value: 5.1%); type: functional

Sequence of Serine/threonine-protein kinase B-raf (Homo sapiens), P15056 [V600E] (P15056 whole entry V600E): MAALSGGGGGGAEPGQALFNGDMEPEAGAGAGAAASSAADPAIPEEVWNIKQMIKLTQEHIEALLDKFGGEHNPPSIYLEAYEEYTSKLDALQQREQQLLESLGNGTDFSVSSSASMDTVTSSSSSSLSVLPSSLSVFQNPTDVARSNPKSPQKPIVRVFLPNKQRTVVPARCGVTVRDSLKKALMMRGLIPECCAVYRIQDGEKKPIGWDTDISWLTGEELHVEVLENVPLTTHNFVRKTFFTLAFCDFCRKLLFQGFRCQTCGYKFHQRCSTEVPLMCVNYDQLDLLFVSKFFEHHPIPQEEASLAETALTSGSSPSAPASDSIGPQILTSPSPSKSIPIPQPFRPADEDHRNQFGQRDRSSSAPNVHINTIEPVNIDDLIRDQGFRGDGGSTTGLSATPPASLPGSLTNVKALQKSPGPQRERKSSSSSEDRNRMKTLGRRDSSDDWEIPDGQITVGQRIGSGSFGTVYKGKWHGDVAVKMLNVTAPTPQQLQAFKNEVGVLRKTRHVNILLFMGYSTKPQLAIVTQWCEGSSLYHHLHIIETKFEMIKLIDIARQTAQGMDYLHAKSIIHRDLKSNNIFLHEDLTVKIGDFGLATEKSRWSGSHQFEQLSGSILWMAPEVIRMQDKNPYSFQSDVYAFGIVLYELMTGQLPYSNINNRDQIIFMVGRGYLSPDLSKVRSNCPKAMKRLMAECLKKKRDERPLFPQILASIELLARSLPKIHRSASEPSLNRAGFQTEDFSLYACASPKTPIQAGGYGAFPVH
Sequence of RAF proto-oncogene serine/threonine-protein kinase (P04049 whole entry Y340D/Y341D, the tested form may be a part): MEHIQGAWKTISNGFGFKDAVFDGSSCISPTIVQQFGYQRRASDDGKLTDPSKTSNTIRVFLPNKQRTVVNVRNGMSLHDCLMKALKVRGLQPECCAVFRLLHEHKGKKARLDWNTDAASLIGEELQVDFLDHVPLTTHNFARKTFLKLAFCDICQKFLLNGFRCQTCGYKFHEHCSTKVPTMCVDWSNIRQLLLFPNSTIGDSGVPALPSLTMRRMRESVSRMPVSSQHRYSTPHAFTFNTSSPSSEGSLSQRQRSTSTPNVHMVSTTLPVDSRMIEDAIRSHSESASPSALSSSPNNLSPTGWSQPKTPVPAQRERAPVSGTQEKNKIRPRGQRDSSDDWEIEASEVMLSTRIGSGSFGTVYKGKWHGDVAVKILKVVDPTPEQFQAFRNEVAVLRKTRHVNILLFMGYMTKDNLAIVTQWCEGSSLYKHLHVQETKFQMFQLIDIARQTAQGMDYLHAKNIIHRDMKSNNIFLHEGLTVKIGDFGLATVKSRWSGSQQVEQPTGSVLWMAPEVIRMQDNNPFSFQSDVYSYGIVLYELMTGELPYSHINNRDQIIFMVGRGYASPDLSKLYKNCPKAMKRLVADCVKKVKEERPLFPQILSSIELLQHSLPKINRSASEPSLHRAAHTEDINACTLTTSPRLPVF

For COc1cccc(C2=NN(C(=S)Nc3ccccc3)C(c3ccc4c(c3)OCCO4)C2)c1 (centres undefined), the Activity (A-375 [1]) was 11%, the viability at 2 µM (A-375 [2]) was 74.5% and the viability at 2 µM (A-375 [3]) was 71.1%. For the same molecule, the Activity (A-375 [4]) was 52.8%, the Activity (A-375 [5]) was “Dose-dependent effect” and the Activity (A-375 [6]) was 10.9%. It also gave an Activity (A-375 [7]) of 23.4%, an IC50 [8] of 195 µM and an Activity (A-375 [9]) of 16.7%. The Activity (A-375 [10]) was 6.49%, the GI50 (A-375 [11]) was 0.52 µM and the Activity (A-375 [12]) was 61.3%. For the same molecule, the GI50 at 48 h [13] was greater than 200 µM, the Activity [14] was “Non-Toxic” and the Activity (A-375 [15]) was 45%. The Activity (A-375 [16]) was 10.3%, the Activity (A-375 [17]) was 17.1% and the GI50 (WM 266-4) was 1.38 µM. The Activity (A-375 [18]) was 6.76%, the Activity (A-375 [19]) was 26.2% and the Activity (A-375 [20]) was 30.2%. For the same molecule, the Activity (A-375 [21]) was 5.43%, the IC50 [22] was greater than 200 µM and the GI50 at 48 h [23] was greater than 200 µM. The inhibition [24] was “Dose-dependent effect”, the Activity (A-375 [25]) was 27.6% and the Activity (A-375 [26]) was 58.8%. The GI50 [27] was greater than 200 µM and the Activity (A-375 [28]) was 8.2%.
